From ChEMBL document CHEMBL5223075, “Discovery of thienothiazolocarboxamide analogues as novel anti-tubercular agent” (Bioorg Med Chem, 2020)
Values after ≈ are worked out from the molar mass of the structure shown.

Columns and labels:
[1] = tested on: Mycobacterium tuberculosis; assay: Antitubercular activity against Mycobacterium tuberculosis H37Rv ATCC 27294 expressing the green fluorescence protein assessed as inhibition of bacterial growth by measuring GFP fluorescence incubated for 5 days by fluorescence based plate reader analysis; format: functional, organism-based; conditions: H37Rv ATCC 27294, 120 h
Procedure, shortened: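 H37Rv-GFP was grown 14 days in 7H9/OADC/Tween/glycerol/hygromycin, washed, and seeded at ~3×10^6 CFU/mL. Compounds were given as 10-point 2-fold series starting at 20 or 1 µM, in 1% DMSO final. Plates ran 5 days at 37°C, 5% CO2, with rifampicin 1 µg/mL as positive control. GFP fluorescence was read and IC50 taken from a 4-parameter sigmoid fit.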

[2] = tested on: Mycobacterium tuberculosis; assay: Antitubercular activity against Mycobacterium tuberculosis H37Rv ATCC 27294 expressing the green fluorescence protein infected in mouse RAW264.7 cells assessed as inhibition of bacterial growth pre-infected with cell followed by compound addition and measured after 5 days by Hoechst 33342 staining based analysis; format: functional, organism-based; conditions: H37Rv ATCC 27294, RAW264.7, 120 h
Procedure, shortened: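 RAW 264.7 cells, passages 2-9, were infected with washed H37Rv-GFP at MOI 20 for 2 h at 37°C with shaking. Cells were washed and plated at 20,000/well over 2-fold compound dilutions for 5 days. Nuclei were stained with 5 µM Hoechst (final) and 3 fields/well imaged. Four parameters (cell count, bacterial area, area per infected cell, infected-cell ratio) were each fitted by 4-parameter sigmoid, and the IC50s averaged.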

[3] = Solubility of the compound at pH 7.4; format: physicochemical; conditions: buffer
[4] = Solubility of the compound at pH 2.1; format: physicochemical; conditions: buffer
[5] = Metabolic stability in human liver microsome assessed as phase I mediated metabolite formation by measuring half-life; format: ADME; conditions: microsomes
[6] = Metabolic stability in mouse liver microsome assessed as phase I mediated metabolite formation by measuring half-life; format: ADME; conditions: microsomes

| SMILES | IC50 [1] [nM] | IC50 [2] [nM] | solubility [3] [µg/mL] | solubility [4] [µg/mL] | t1/2 [5] [min] | t1/2 [6] [min] |
| --- | --- | --- | --- | --- | --- | --- |
| O=C(Nc1ccc(Cl)cc1)c1cc2sc(N3CCCCC3)nc2s1 | 1100 | 110 |  |  |  |  |
| COc1ccc(N(C)C(=O)c2cc3sc(N4CCCCC4)nc3s2)cc1 | > 20000 | > 20000 |  |  |  |  |
| O=C(Nc1ccc(O)cc1)c1cc2sc(N3CCCCC3)nc2s1 | 4800 | 2750 |  |  |  |  |
| COc1ccc(NC(=O)c2cc3sc(N4CCC(F)(F)CC4)nc3s2)cc1 | 1100 | 330 |  |  |  |  |
| COc1ccc(C(=O)Nc2cc3sc(N4CCCCC4)nc3s2)cc1 | > 20000 | > 20000 |  |  |  |  |
| CO[C@H]1/C=C/O[C@@]2(C)Oc3c(C)c(O)c4c(O)c(c(/C=N/N5CCN(C)CC5)c(O)c4c3C2=O)NC(=O)/C(C)=C\C=C\[C@H](C)[C@H](O)[C@@H](C)[C@@H](O)[C@@H](C)[C@H](OC(C)=O)[C@@H]1C [RIFAMPIN] | 10 | 60 |  |  |  |  |
| O=C(Nc1ccc(-c2ccc(F)cc2)cn1)c1cc2sc(NCCN3CCOCC3)nc2s1 | 4700 | 360 | 0.56 (≈ 1.16 µM) | 44.2 (≈ 91.4 µM) |  |  |
| Cc1nc2cc(NC(=O)c3cc4sc(N5CCC(O)CC5)nc4s3)ccc2o1 | 640 | 460 | 2.4 (≈ 5.79 µM) | 9.7 (≈ 23.4 µM) | > 60 | > 60 |
| O=C(Nc1ccc(-c2ccc(F)cc2)nc1)c1cc2sc(NCCN3CCOCC3)nc2s1 | 4600 | 370 | 0.57 (≈ 1.18 µM) | > 50 |  |  |
| COc1cc(NC(=O)c2cc3sc(N4CCCCC4)nc3s2)cc(OC)c1 | > 20000 | > 20000 |  |  | 24.5 | 33.6 |
| O=C(Nc1ccc(-c2ccc(F)nc2)cc1)c1cc2sc(NCCN3CCOCC3)nc2s1 | 610 | 100 | 1.1 (≈ 2.27 µM) | 1.5 (≈ 3.1 µM) | 25.1 | 45.6 |
| NNC(=O)c1ccncc1 [ISONIAZID] | 400 | 350 |  |  |  |  |
| COc1ccc(CNC(=O)c2cc3sc(N4CCCCC4)nc3s2)cc1 | > 20000 | > 20000 |  |  |  |  |
| Cc1nc2cc(NC(=O)c3cc4sc(N5CC(C)OC(C)C5)nc4s3)ccc2o1 (centres undefined) | 1100 | 250 |  |  |  |  |
| Cc1nc2cc(NC(=O)c3cc4sc(N5CCC(CO)CC5)nc4s3)ccc2o1 | 500 | 230 |  |  |  |  |
